Measurements taken from ChEMBL document CHEMBL1144697, “9-cyano-1-azapaullone (cazpaullone), a glycogen synthase kinase-3 (GSK-3) inhibitor activating pancreatic beta cell protection and replication” (J Med Chem, 2008).
The source made the active and inactive calls. The rule behind the calls is not given here.

Key:
[1] = biological target: Glycogen synthase kinase-3 (Homo sapiens, UniProt P49840+P49841); experiment: Inhibition of GSK3alpha/beta in pig brain; parameters: species or system Sus scrofa; conditions: target entry is the homologue from another species
[2] = biological target: Cyclin-dependent kinase 5/CDK5 activator 1 (Homo sapiens, UniProt Q00535); experiment: Inhibition of recombinant CDK5/p25 expressed in Escherichia coli
[3] = Inhibition of starfish CDK1/cyclin B; parameters: species or system Asteroidea
Method in brief: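 Kinase inhibition assays at 15 µM final ATP, run in triplicate.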

[4] = Activation of Pax4 RNA expression in rat beta cells at 2 uM after 4 hrs relative to control; type: functional, cell-based; conditions: Pancreatic beta cell
Method in brief: (§1)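 Primary rat islets exposed to compound for 4 h. Pax4 and cyclophilin B expression measured by qRT-PCR as fold change versus vehicle-treated control (set to 1). Triplicates, mean ± SD.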

[5] = Activation of cyclophilin B gene expression in rat beta cells at 2 uM after 4 hrs relative to control; type: functional, cell-based; conditions: Pancreatic beta cell; method in brief: as §1
SH-SY5Y = experiment: Inhibition of GSK3 in human SHSY5Y cells assessed as beta-casein phosphorylation level in presence of MG132; type: cell-based; conditions: in the assay text read “beta-catenin” for “beta-casein”
Method in brief: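 Nearly confluent SH-SY5Y cells in DMEM with 10% FCS were co-treated with compound across a concentration range plus 2 µM MG132, DMSO ≤1% final. Phospho-β-catenin (Ser33/Ser37/Thr41) measured by ELISA and expressed as % of cells given MG132 alone (100%).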

INS-1E [6] = experiment: Protection against glucose and palmitate-induced toxicity in rat INS-1E cells after 24 hrs; type: functional, cell-based
Method in brief: (§2)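 INS-1E cells treated with compound over a concentration range, with or without 0.3 mM BSA-coupled palmitate plus 25 mM glucose for 24 h. Viability/metabolic activity measured as an indirect readout of mitochondrial energy production. At least four wells per point; representative of ≥3 independent studies.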

INS-1E [7] = experiment: Protection against glucose and palmitate-induced toxicity in rat INS-1E cells at 0.3 uM after 24 hrs; type: functional, cell-based; method in brief: as §2
INS-1E [8] = experiment: Protection against glucose and palmitate-induced toxicity in rat INS-1E cells at 2 uM after 24 hrs; type: functional, cell-based; method in brief: as §2
INS-1E [9] = experiment: Suppression of metabolic activity in rat INS-1E cells at 1 uM; type: functional, cell-based; method in brief: as §2
INS-1E [10] = experiment: Inhibition of glucose and palmitate-induced apoptosis in rat INS-1E cells by DNA fragmentation assay; type: functional, cell-based
Method in brief: (§3)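 INS-1E cells preincubated 1 h with compound (µM), then exposed to toxic high glucose/palmitate for 24 h. Apoptosis read as cytosolic DNA fragments or caspase activity, as fold change versus untreated control ± SD. At least four wells per point; Student's t test against glucose/palmitate alone.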

INS-1E [11] = experiment: Inhibition of glucose and palmitate-induced apoptosis in rat INS-1E cells by caspase activity assay; type: functional, cell-based; method in brief: as §3
[12] = Inhibition of glucose and palmitate-induced apoptosis in rat INS-1E cells at 2 uM by DNA fragmentation assay; type: functional; parameters: scale not given: the % may be the effect or the level left; method in brief: as §3
[13] = Inhibition of glucose and palmitate-induced apoptosis in rat INS-1E cells at 2 uM by caspase activity assay; type: functional; parameters: scale not given: the % may be the effect or the level left; method in brief: as §3
INS-1E [14] = experiment: Stimulation of rat INS-1E cell replication assessed as BrdU incorporation; type: functional, cell-based
Method in brief: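 INS-1E cells exposed to compound at various concentrations for 24 h. Replication measured as BrdU incorporation, given as fold increase versus untreated cells ± SD. At least four wells per point, two independent studies, Student's t test.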

Pancreatic beta cell [15] = experiment: Stimulation of rat primary beta cell replication at 0.5 uM; type: functional
Method in brief: (§4)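 Isolated rat islets incubated with compound for 72 h, then disaggregated and spotted onto slides. Cells double-immunostained for C-peptide and Ki-67. Replication scored as % Ki-67+ among C-peptide+ cells, compared with untreated islets.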

Pancreatic beta cell [16] = experiment: Stimulation of rat primary beta cell replication at 2 uM; type: functional; method in brief: as §4
[17] = Activation of Pax4 RNA expression in rat INS-1E cells at 1 uM after 4 hrs relative to control; type: functional, cell-based
Method in brief: (§5)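 Compound added to INS-1E cells for 4 h or 24 h. Pax4 and cyclophilin B transcripts quantified by qRT-PCR. Reported as fold change versus vehicle-treated control, with the control level set to 1. Mean of triplicates ± SD.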

[18] = Activation of Pax4 RNA expression in rat INS-1E cells at 1 uM after 24 hrs relative to control; type: functional, cell-based; method in brief: as §5
[19] = Activation of cyclophilin B gene expression in rat INS-1E cells at 1 uM after 4 hrs relative to control; type: functional, cell-based; method in brief: as §5
[20] = Activation of cyclophilin B gene expression in rat INS-1E cells at 1 uM after 24 hrs relative to control; type: functional, cell-based; method in brief: as §5
[21] = Activation of Pax4 RNA expression in rat INS-1E cells at 10 uM after 4 hrs relative to control; type: functional, cell-based; method in brief: as §5
[22] = Activation of Pax4 RNA expression in rat INS-1E cells at 10 uM after 24 hrs relative to control; type: functional, cell-based; method in brief: as §5
[23] = Activation of cyclophilin B gene expression in rat INS-1E cells at 10 uM after 4 hrs relative to control; type: functional, cell-based; method in brief: as §5
[24] = Activation of cyclophilin B gene expression in rat INS-1E cells at 10 uM after 24 hrs relative to control; type: functional, cell-based; method in brief: as §5
Pancreatic beta cell [25] = experiment: Stimulation of rat primary beta cell replication at 5 uM; type: functional; method in brief: as §4

Cyclin-dependent kinase 5/CDK5 activator 1, sequence (Q00535 whole entry): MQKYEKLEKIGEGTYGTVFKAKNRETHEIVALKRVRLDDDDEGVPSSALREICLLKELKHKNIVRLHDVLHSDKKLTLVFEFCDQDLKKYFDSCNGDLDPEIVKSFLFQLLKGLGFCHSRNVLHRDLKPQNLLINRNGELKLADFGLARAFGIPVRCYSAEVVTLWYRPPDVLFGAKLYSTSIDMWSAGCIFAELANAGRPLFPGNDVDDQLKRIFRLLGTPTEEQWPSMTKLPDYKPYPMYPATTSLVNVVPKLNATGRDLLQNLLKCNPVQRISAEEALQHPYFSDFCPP
Cyclin-dependent kinase 5/CDK5 activator 1, sequence (Q15078 whole entry, further chain): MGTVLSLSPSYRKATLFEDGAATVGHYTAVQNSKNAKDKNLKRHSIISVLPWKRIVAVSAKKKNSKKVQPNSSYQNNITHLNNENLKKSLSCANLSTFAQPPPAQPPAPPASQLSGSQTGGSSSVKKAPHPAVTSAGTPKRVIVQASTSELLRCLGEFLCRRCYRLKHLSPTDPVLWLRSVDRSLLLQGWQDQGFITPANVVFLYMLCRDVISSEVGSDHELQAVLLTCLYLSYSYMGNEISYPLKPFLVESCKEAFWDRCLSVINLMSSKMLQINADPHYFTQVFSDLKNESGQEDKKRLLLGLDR

IC50 [1]	IC50 [2]	SMILES	IC50 [3]	also measured
0.8 µM	9 µM	O=C1Cc2c([nH]c3ccccc23)-c2ncccc2N1	7 µM	
0.12 µM	2 µM	N#Cc1cc(I)c2[nH]c3c(c2c1)CC(=O)Nc1cccnc1-3	0.41 µM	
2.1 µM	> 10 µM	O=C1Cc2c(n(Cc3ccccc3)c3ccccc23)-c2ncccc2N1	> 10 µM	
0.41 µM	> 10 µM	O=C1Cc2c(n3c4c(cccc24)CC3)-c2ncccc2N1	> 10 µM	
13 µM	> 10 µM	CCn1c2c(c3ccccc31)CC(=O)Nc1cccnc1-2	> 10 µM	
0.8 µM	4 µM	COc1ccc2[nH]c3c(c2c1)CC(=O)Nc1cccnc1-3	2 µM	
0.008 µM	10 µM	O=C1Cc2c([nH]c3ccc(C(F)(F)F)cc23)-c2ncccc2N1	1.65 µM	Activity (SH-SY5Y): Dose-dependent effect; Activity (INS-1E [6]): Active; Activity (INS-1E [10]): Active; Activity (INS-1E [11]): Active; Activity (INS-1E [14]): Dose-dependent effect; Fold change [21]: 0.72; Fold change [22]: 0.61; Fold change [23]: 1.2; Fold change [24]: 1.3
0.052 µM	0.18 µM	O=C1Cc2c([nH]c3ccc(Br)cc23)-c2cnccc2N1	0.11 µM	
0.08 µM	3 µM	O=C1Cc2c([nH]c3ccc(F)cc23)-c2ncccc2N1	4.5 µM	Activity (INS-1E [6]): Active; Activity (INS-1E [10]): Active; Activity (INS-1E [11]): Active; Activity (INS-1E [14]): Dose-dependent effect; Fold change [21]: 0.97; Fold change [22]: 0.45; Fold change [23]: 1.14; Fold change [24]: 0.97
0.8 µM	100 µM	O=C1Cc2c([nH]c3cc(Cl)cc(Cl)c23)-c2ncccc2N1	> 30 µM	
100 µM	30 µM	O=C1Cc2c([nH]c3ccc(C(=O)O)cc23)-c2ncccc2N1	2.2 µM	
0.021 µM	0.032 µM	N#Cc1ccc2[nH]c3c(c2c1)CC(=O)Nc1ccncc1-3	0.031 µM	
0.8 µM	> 10 µM	CCn1c2c(c3ccccc31)CC(=O)Nc1ccncc1-2	3.8 µM	

The remaining lines, values behind:

SMILES	IC50 [1]	IC50 [2]	IC50 [3]	also measured
O=C1Cc2c([nH]c3ccc(Cl)cc23)-c2ncccc2N1	0.063 µM	> 10 µM	> 10 µM	
O=C1Cc2c(oc3ccc(Br)cc23)-c2ccccc2N1	> 10 µM	> 10 µM	> 10 µM	
N#Cc1ccc2[nH]c3c(c2c1)CC(=O)Nc1cccnc1-3 [CAZPAULLONE]	0.008 µM	0.3 µM	0.5 µM	Fold change [4]: 2.4; Fold change [5]: 0.73; Activity (SH-SY5Y): Dose-dependent effect; Activity (INS-1E [6]): Active; Activity (INS-1E [7]): Active; Activity (INS-1E [8]): Active; Activity (INS-1E [9]): Active; Activity (INS-1E [10]): Active; Activity (INS-1E [11]): Active; Activity [12]: >50%; Activity [13]: >50%; Activity (INS-1E [14]): Dose-dependent effect; Activity (Pancreatic beta cell [15]): 2.5; Activity (Pancreatic beta cell [16]): inactive; Fold change [17]: 4.87; Fold change [18]: 0.56; Fold change [19]: 1.11; Fold change [20]: 1.42
COc1ccc2[nH]c3c(c2c1)CC(=O)Nc1ccncc1-3	0.39 µM	0.4 µM	0.2 µM	
O=C1Cc2c(n(-c3ccccc3)c3ccccc23)-c2ncccc2N1	> 10 µM	> 10 µM	> 10 µM	
O=C1Cc2c(oc3ccc(Cl)cc23)-c2ccccc2N1	> 10 µM	> 10 µM	> 10 µM	
O=C1Cc2c([nH]c3ccc(Br)cc23)-c2ncccc2N1 [AZAKENPAULLONE]			2 µM	
O=C1Cc2c(oc3ccccc23)-c2ccccc2N1	> 10 µM	> 10 µM	> 10 µM	
O=C1Cc2c([nH]c3ccc(Cl)cc23)-c2cnccc2N1	0.018 µM	0.21 µM	0.12 µM	
O=C1Cc2c(n(Cc3ccccc3)c3ccccc23)-c2cnccc2N1	0.41 µM	> 10 µM	> 10 µM	
Cn1c2c(c3ccccc31)CC(=O)Nc1ccncc1-2	0.4 µM	> 10 µM	8 µM	
O=C1Cc2c([nH]c3ccc(I)cc23)-c2ncccc2N1	0.025 µM	6 µM	1 µM	Activity (INS-1E [6]): Active
Cc1ccc2[nH]c3c(c2c1)CC(=O)Nc1cccnc1-3	0.13 µM	> 10 µM	8 µM	
O=C1Cc2c([nH]c3ccc(Br)cc23)-c2ccccc2N1 [KENPAULLONE]				Activity (SH-SY5Y): Dose-dependent effect
O=C1Cc2c([nH]c3c(F)cc(F)cc23)-c2ncccc2N1	1.8 µM	> 10 µM	> 10 µM	
O=C1Cc2c([nH]c3ccc(C(F)(F)F)cc23)-c2cnccc2N1	0.013 µM	0.12 µM	0.19 µM	
O=C1Cc2c([nH]c3ccc(F)cc23)-c2cnccc2N1	0.051 µM	0.26 µM	1.2 µM	
Cn1c2c(c3ccccc31)CC(=O)Nc1cccnc1-2	1 µM	3 µM	> 10 µM	
Cc1cnc(-c2cnc(NCCNc3ccc(C#N)cn3)nc2-c2ccc(Cl)cc2Cl)[nH]1 [LADUVIGLUSIB]				Activity (Pancreatic beta cell [25]): 2.5; Fold change [21]: 0.78; Fold change [22]: 0.76; Fold change [23]: 1.31; Fold change [24]: 1.12
N#Cc1ccc2[nH]c3c(c2c1)CC(=O)Nc1ccc(Br)nc1-3	3.8 µM	10 µM		
N#Cc1ccc2c(c1)-c1[nH]c3ccc(C#N)cc3c1CC(=O)N2	0.028 µM	0.73 µM	0.12 µM	
O=C1Cc2c([nH]c3ccc(O)cc23)-c2ncccc2N1	1.4 µM	5 µM	4 µM	
O=C1Nc2cc(Br)ccc2/C1=C1/Nc2ccccc2/C1=N\O				Fold change [17]: 1.02; Fold change [18]: 0.81; Fold change [19]: 1.04; Fold change [20]: 1.2
